{"source": "paper PMC11959959", "about": "(Acta Pharmaceutica Sinica. B, 2024)", "key": {"[1]": {"system": "B16F10 tumor-bearing mice", "assay": "PET/CT imaging in B16F10 tumor-bearing mice", "type": "in vivo", "conditions": "0.5 and 1 h p.i.", "in_short": "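Mice bear s.c. B16F10 allografts (1×10^6 cells, left flank), imaged at tumor volume ≥100 mm³, usually day 10. They receive 200 μCi of tracer in 100 μL normal saline by tail vein. Dynamic micro-PET/CT runs for 1 h from injection, with three mice per tracer. The PEGylated tracer also gets static scans at 0.5, 1, 5, 10 and 24 h. Data are decay-corrected and given as %ID/g.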"}, "B16F10 cells": {"system": "B16F10 cells", "assay": "Cell uptake assay in B16F10 cells", "type": "cell-based, murine", "conditions": "750 kBq/mL, 5-80 min"}}}
{"substance": "[^64Cu]QM-2303: 64Cu-labeled PEGibody from QM-2302 PEGylated with 4-arm PEG (KSSPHSRNSGSGSGSGSGRGDSPC; NOTA conjugated to the N-terminus; thiol group of the C-terminal cysteine linked to 4-arm PEG; labelled with ^64Cu in the cell assays)", "values": [{"measurement": "kidney accumulation", "setting": "[1]", "result": "comparable to that of [^64Cu]QM-2301"}, {"measurement": "cell uptake / percentage of binding to integrin α5β1", "setting": "B16F10 cells", "result": "greater percentage of binding to integrin α5β1 than [^64Cu]QM-2301 and [^64Cu]QM-2302"}]}
